pIC50: −log10 of the molar value.
Columns and labels:
MCF7 = assay: Cytotoxicity against human MCF7 cells after 24 hrs by MTT assay; assay type: functional; conditions: MCF7, 24 h
In short: (§1)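 Cells kept at 37 °C in humidified 5% CO2 and seeded at 5 × 10³ cells/well the day before. They were PBS-washed, given fresh medium, then exposed to test compounds (0.1–100 µM) for 24 h. MTT (5 mg/mL in PBS) was then added for 4 h at 37 °C. Formazan was dissolved in DMSO and OD read at 570 nm. Each concentration was run in three experiments, three replicates each.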

COLO 205 = assay: Cytotoxicity against human COLO205 cells after 24 hrs by MTT assay; assay type: functional; conditions: COLO 205, 24 h; in short: as §1
[1] = biological target: 5-lipoxygenase (Solanum tuberosum); assay: Inhibition of 5-lipoxygenase
HaCaT = assay: Cytotoxicity against human HaCaT cells at up to 100 uM after 24 hrs by MTT assay; assay type: cell-based; in short: as §1

| SMILES | GI50 (MCF7) | GI50 (COLO 205) | pIC50 [1] | Activity (HaCaT) |
| --- | --- | --- | --- | --- |
| COc1cccc(/C=C/C(=O)c2ccc(OCC=C(C)C)cc2O)c1OC | > 100 µM | > 100 µM | < 4.00 |  |
| COc1ccc(/C=C/C(=O)c2ccc(OCC=C(C)C)cc2O)c(OC)c1OC | > 100 µM | > 100 µM | < 4.00 |  |
| COc1ccc(/C=C/C(=O)c2ccc(OCC=C(C)C)cc2O)cc1OC | > 100 µM | > 100 µM | < 4.00 |  |
| COc1cc(/C=C/C(=O)c2ccc(OCC=C(C)C)cc2O)cc(OC)c1OC | 81 µM | 96 µM | < 4.00 |  |
| COc1ccc(/C=C/C(=O)c2ccc(OCC=C(C)C)cc2OCC=C(C)C)cc1 | 67.5 µM | 97 µM |  |  |
| COc1cccc(/C=C/C(=O)c2ccc(OCC=C(C)C)cc2OCC=C(C)C)c1OC | 73 µM | 99 µM |  |  |
| COc1ccc(/C=C/C(=O)c2ccc(OCC=C(C)C)cc2OCC=C(C)C)c(OC)c1OC | 92 µM | > 100 µM | 4.31 |  |
| COc1ccc(/C=C/C(=O)c2ccc(OCC=C(C)C)cc2OCC=C(C)C)cc1OC | 66.5 µM | 90 µM | 5.05 |  |
| COc1cc(/C=C/C(=O)c2ccc(OCC=C(C)C)cc2OCC=C(C)C)cc(OC)c1OC | 9 µM | 78 µM | 5.40 | Non-toxic |
| COc1ccc(/C=C/C(=O)c2ccc(OCC=C(C)C)cc2O)cc1 | 97.5 µM | > 100 µM | < 4.00 |  |

Source: ChEMBL document CHEMBL1212887, “Design, synthesis, and biological evaluation of prenylated chalcones as 5-LOX inhibitors” (Bioorg Med Chem, 2010)
